{"source": "ChEMBL document CHEMBL4765360", "about": "“Design, synthesis and biological evaluation of novel potent STAT3 inhibitors based on BBI608 for cancer therapy” (Eur J Med Chem, 2020)", "key": {"MDA-MB-231 [1]": {"system": "MDA-MB-231", "experiment": "Antiproliferative activity against human MDA-MB-231 cells overexpressing STAT3 assessed as reduction in cell growth incubated for 48 hrs by CCK-8 assay", "type": "functional, cell-based", "conditions": "MDA-MB-231, 48 h", "in_short": "(§1)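 Cells seeded at 5000-7000/well and allowed to settle for 8 h at 37 °C, 5% CO2. Graded compound concentrations were then added in triplicate (DMSO <0.1%) for 48 h. Medium was replaced with 10% CCK-8 for 4 h (MDA-MB-231, MDA-MB-468) or 1 h (HepG2), and A450 was read. IC50 is mean ± SD of at least three independent experiments. HepG2 was grown in high-glucose DMEM with 10% FBS.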"}, "HepG2": {"system": "HepG2", "experiment": "Antiproliferative activity against human HepG2 cells overexpressed STAT3 assessed as reduction in cell growth incubated for 48 hrs by CCK-8 assay", "type": "functional, cell-based", "conditions": "HepG2, 48 h", "in_short": "as §1"}, "[2]": {"target": "T1, Signal transducer and activator of transcription 3 (Homo sapiens, UniProt P40763)", "T1 sequence (P40763 whole entry)": "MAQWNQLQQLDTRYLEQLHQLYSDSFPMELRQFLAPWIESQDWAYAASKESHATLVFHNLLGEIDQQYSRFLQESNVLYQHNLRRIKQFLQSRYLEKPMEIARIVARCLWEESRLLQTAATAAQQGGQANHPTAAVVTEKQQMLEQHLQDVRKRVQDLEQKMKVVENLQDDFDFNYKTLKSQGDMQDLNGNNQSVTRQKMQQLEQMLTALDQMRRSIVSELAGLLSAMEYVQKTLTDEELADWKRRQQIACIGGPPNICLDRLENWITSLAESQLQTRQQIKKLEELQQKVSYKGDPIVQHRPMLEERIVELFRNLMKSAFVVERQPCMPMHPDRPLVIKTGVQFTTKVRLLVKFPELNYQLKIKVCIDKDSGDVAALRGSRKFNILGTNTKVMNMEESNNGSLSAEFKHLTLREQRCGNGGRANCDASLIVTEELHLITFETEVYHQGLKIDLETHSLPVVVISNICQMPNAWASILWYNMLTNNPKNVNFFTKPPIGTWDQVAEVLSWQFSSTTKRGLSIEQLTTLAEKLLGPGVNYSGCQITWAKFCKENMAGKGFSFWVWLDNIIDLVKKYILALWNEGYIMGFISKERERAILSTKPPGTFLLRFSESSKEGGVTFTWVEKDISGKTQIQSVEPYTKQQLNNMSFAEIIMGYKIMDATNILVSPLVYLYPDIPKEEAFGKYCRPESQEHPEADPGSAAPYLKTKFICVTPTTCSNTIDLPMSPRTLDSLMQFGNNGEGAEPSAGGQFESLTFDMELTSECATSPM", "experiment": "Inhibition of STAT3 in human MDA-MB-231 cells assessed as reduction in STAT3 Y705 phosphorylation incubated for 24 hrs by Western blot analysis", "type": "cell-based", "conditions": "dose 0.75-3 µM", "in_short": "(§2)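 MDA-MB-231 cells treated with a range of concentrations for 24 h. RIPA lysates with PMSF, 40 µg protein/lane, on 10% SDS-PAGE, then PVDF. Blocked in 5% milk/TBST for 2 h. Primary antibodies to STAT3, p-STAT3(Y705), STAT1, p-STAT1(Y701), c-Myc and Cyclin D1 overnight at 4 °C; GAPDH as loading control. HRP secondary for 1 h; ECL detection.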"}, "MDA-MB-231 [3]": {"system": "MDA-MB-231", "experiment": "Effect on STAT3 expression in human MDA-MB-231 cells at 0.75 to 3 uM incubated for 24 hrs by Western blot analysis", "type": "functional, cell-based", "conditions": "dose 0.75-3 µM", "in_short": "as §2"}, "[4]": {"target": "T1, Signal transducer and activator of transcription 3", "experiment": "Inhibition of STAT3 in human MDA-MB-231 cells assessed as reduction in c-myc expression incubated for 24 hrs by Western blot analysis", "type": "cell-based", "conditions": "dose 0.75-3 µM", "in_short": "as §2"}, "MDA-MB-231 [5]": {"system": "MDA-MB-231", "experiment": "Effect on STAT1 expression in human MDA-MB-231 cells at 0.75 to 3 uM incubated for 24 hrs by Western blot analysis", "type": "functional, cell-based", "conditions": "dose 0.75-3 µM", "in_short": "as §2"}, "[6]": {"target": "T1, Signal transducer and activator of transcription 3", "experiment": "Inhibition of STAT3 in human MDA-MB-231 cells assessed as reduction in STAT3 Y705 phosphorylation in nucleus at 3 uM incubated for 24 hrs by immunofluorescence staining based fluorescence microscopy", "type": "subcellular", "in_short": "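MDA-MB-231 cells at 1×10^4 per dish, adhered overnight, then exposed to 3.0 µM for 24 h. Fixed in 4% paraformaldehyde and permeabilized with 0.5% Triton X-100. Blocked in 5% BSA for 1 h. Anti-p-STAT3 primary overnight at 4 °C, then Alexa Fluor 546 anti-rabbit for 1 h at RT. Hoechst nuclear stain; imaged by fluorescence microscopy.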"}, "MDA-MB-231 [7]": {"system": "MDA-MB-231", "experiment": "Induction of apoptosis in human MDA-MB-231 cells assessed as early apoptotic cells at 1 uM incubated for 24 hrs by annexin V-FITC and PI staining based flow cytometry analysis (reference value: 2.69 %)", "type": "functional"}, "MDA-MB-231 [8]": {"system": "MDA-MB-231", "experiment": "Induction of apoptosis in human MDA-MB-231 cells assessed as viable cells at 2 uM incubated for 24 hrs by annexin V-FITC and PI staining based flow cytometry analysis (reference value: 93.37 %)", "type": "functional", "conditions": "read-out: Activity"}, "MDA-MB-231 [9]": {"system": "MDA-MB-231", "experiment": "Induction of apoptosis in human MDA-MB-231 cells assessed as early apoptotic cells at 2 uM incubated for 24 hrs by annexin V-FITC and PI staining based flow cytometry analysis (reference value: 2.69 %)", "type": "functional"}, "MDA-MB-231 [10]": {"system": "MDA-MB-231", "experiment": "Induction of apoptosis in human MDA-MB-231 cells assessed as necrotic cells at 2 uM incubated for 24 hrs by annexin V-FITC and PI staining based flow cytometry analysis (reference value: 0.23 %)", "type": "functional"}, "MDA-MB-231 [11]": {"system": "MDA-MB-231", "experiment": "Induction of apoptosis in human MDA-MB-231 cells assessed as viable cells at 4 uM incubated for 24 hrs by annexin V-FITC and PI staining based flow cytometry analysis (reference value: 93.37 %)", "type": "functional", "conditions": "read-out: Activity"}, "MDA-MB-231 [12]": {"system": "MDA-MB-231", "experiment": "Induction of apoptosis in human MDA-MB-231 cells assessed as necrotic cells at 4 uM incubated for 24 hrs by annexin V-FITC and PI staining based flow cytometry analysis (reference value: 0.23 %)", "type": "functional"}, "MDA-MB-231 [13]": {"system": "MDA-MB-231", "experiment": "Induction of cell cycle arrest in human MDA-MB-231 cells assessed as increase in S phase accumulation incubated for 24 hrs by PI staining based flow cytometry analysis", "type": "functional", "conditions": "dose 1-4 µM"}, "MDA-MB-231 [14]": {"system": "MDA-MB-231", "experiment": "Induction of cell cycle arrest in human MDA-MB-231 cells assessed as G0/G1 phase accumulation at 1 uM incubated for 24 hrs by PI staining based flow cytometry analysis (reference value: 57.99 %)", "type": "functional"}, "MDA-MB-231 [15]": {"system": "MDA-MB-231", "experiment": "Induction of cell cycle arrest in human MDA-MB-231 cells assessed as G2/M phase accumulation at 1 uM incubated for 24 hrs by PI staining based flow cytometry analysis (reference value: 15.80 %)", "type": "functional"}, "MDA-MB-231 [16]": {"system": "MDA-MB-231", "experiment": "Induction of cell cycle arrest in human MDA-MB-231 cells assessed as S phase accumulation at 2 uM incubated for 24 hrs by PI staining based flow cytometry analysis (reference value: 26.21 %)", "type": "functional"}, "MDA-MB-231 [17]": {"system": "MDA-MB-231", "experiment": "Induction of cell cycle arrest in human MDA-MB-231 cells assessed as S phase accumulation at 4 uM incubated for 24 hrs by PI staining based flow cytometry analysis (reference value: 26.21 %)", "type": "functional"}, "MDA-MB-231 [18]": {"system": "MDA-MB-231", "experiment": "Induction of cell cycle arrest in human MDA-MB-231 cells assessed as G2/M phase accumulation at 4 uM incubated for 24 hrs by PI staining based flow cytometry analysis (reference value: 15.80 %)", "type": "functional"}, "MDA-MB-231 [19]": {"system": "MDA-MB-231", "experiment": "Antitumor activity against human MDA-MB-231 cells xenografted in BALB/c mouse assessed as reduction in tumor growth at 10 mg/kg, ip administered once daily for 21 days and measured on day 21 relative to control", "type": "functional", "conditions": "MDA-MB-231, ip, 504 h, time 21 day, read-out: TGI", "in_short": "(§3)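 Female BALB/c nude mice, 5 weeks old (16–18 g), were given 5×10^6 MDA-MB-231 cells subcutaneously. At ~50 mm³, mice were randomized to three groups (n=6): vehicle, 5 or 10 mg/kg i.p. daily for 21 days. Tumor volume (length×width²/2) was measured every 3 days and body weight recorded. Tumors were excised and weighed at the end. TGI derived versus control; mean ± SEM.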"}, "Mus musculus": {"system": "Mus musculus", "experiment": "In vivo inhibition of STAT3 in BALB/c mouse xenografted with human MDA-MB-231 cells assessed as reduction in STAT3 Y705 phosphorylation in tumor tissue at 10 mg/kg, ip administered once daily for 21 days and measured on day 21 by immunofluorescent staining based fluorescence microscopy", "type": "functional, organism-based", "conditions": "dose 10.0 mg/kg/day, time 21.0 day", "in_short": "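Tumors from the xenograft study (10 mg/kg i.p. daily, 21 days) were sectioned and fixed. Sections were stained with anti-p-STAT3 overnight at 4 °C, then Cy3 anti-rabbit secondary for 40 min at 37 °C. Nuclei stained with DAPI; imaged by fluorescence microscopy. Mean ± SEM, n=4.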"}, "MDA-MB-231 [20]": {"system": "MDA-MB-231", "experiment": "Antitumor activity against human MDA-MB-231 cells xenografted in BALB/c mouse assessed as reduction in tumor growth at 5 mg/kg, ip administered once daily for 21 days and measured on day 21 relative to control", "type": "functional", "conditions": "MDA-MB-231, ip, 504 h, time 21 day, read-out: TGI", "in_short": "as §3"}}, "note": "Activity calls are given as the source filed them. The calls are words filed in the database; no cut-off is given here.", "data": [{"smiles": "COc1ccc(NC2=CC(=O)c3cc(C(C)=O)oc3C2=O)cc1", "values": [{"measurement": "IC50", "setting": "MDA-MB-231 [1]", "value": 670, "unit": "nM"}, {"measurement": "IC50", "setting": "HepG2", "value": 1240, "unit": "nM"}, {"measurement": "inhibition", "setting": "[2]", "value": "Dose-dependent effect"}, {"measurement": "Activity", "setting": "MDA-MB-231 [3]", "value": "inactive"}, {"measurement": "inhibition", "setting": "[4]", "value": "Dose-dependent effect"}, {"measurement": "Activity", "setting": "MDA-MB-231 [5]", "value": "inactive"}, {"measurement": "inhibition", "setting": "[6]", "value": "Active"}, {"measurement": "Activity", "setting": "MDA-MB-231 [7]", "value": 5.21, "unit": "%"}, {"measurement": "viability at 2 µM", "setting": "MDA-MB-231 [8]", "value": 82.2, "unit": "%"}, {"measurement": "Activity", "setting": "MDA-MB-231 [9]", "value": 4.69, "unit": "%"}, {"measurement": "Activity", "setting": "MDA-MB-231 [10]", "value": 0.38, "unit": "%"}, {"measurement": "viability at 4 µM", "setting": "MDA-MB-231 [11]", "value": 67, "unit": "%"}, {"measurement": "Activity", "setting": "MDA-MB-231 [12]", "value": 0.77, "unit": "%"}, {"measurement": "Activity", "setting": "MDA-MB-231 [13]", "value": "Dose-dependent effect"}, {"measurement": "Activity", "setting": "MDA-MB-231 [14]", "value": 49.42, "unit": "%"}, {"measurement": "Activity", "setting": "MDA-MB-231 [15]", "value": 16.27, "unit": "%"}, {"measurement": "Activity", "setting": "MDA-MB-231 [16]", "value": 46.21, "unit": "%"}, {"measurement": "Activity", "setting": "MDA-MB-231 [17]", "value": 57.09, "unit": "%"}, {"measurement": "Activity", "setting": "MDA-MB-231 [18]", "value": 7.52, "unit": "%"}, {"measurement": "inhibition in vivo at 10 mg/kg/day", "setting": "MDA-MB-231 [19]", "value": 54.6, "unit": "%"}, {"measurement": "inhibition", "setting": "Mus musculus", "value": "Active"}, {"measurement": "inhibition in vivo at 5 mg/kg/day", "setting": "MDA-MB-231 [20]", "value": 8.42, "unit": "%"}]}]}
